In ChEMBL document CHEMBL4706773, “Discovery of Novel PTP1B Inhibitors Derived from the BH3 Domain of Proapoptotic Bcl-2 Proteins with Antidiabetic Potency” (ACS Med Chem Lett, 2021):
Peptide text beside a SMILES is read from it. * marks the point of attachment. Palmitoyl = CCCCCCCCCCCCCCCC(=O)*

Tests used:
[1] = biological target: T1, Tyrosine-protein phosphatase non-receptor type 1 (Homo sapiens, UniProt P18031); experiment: Binding affinity to recombinant human PTP1B measured by Surface plasmon resonance assay
T1 sequence (P18031 whole entry): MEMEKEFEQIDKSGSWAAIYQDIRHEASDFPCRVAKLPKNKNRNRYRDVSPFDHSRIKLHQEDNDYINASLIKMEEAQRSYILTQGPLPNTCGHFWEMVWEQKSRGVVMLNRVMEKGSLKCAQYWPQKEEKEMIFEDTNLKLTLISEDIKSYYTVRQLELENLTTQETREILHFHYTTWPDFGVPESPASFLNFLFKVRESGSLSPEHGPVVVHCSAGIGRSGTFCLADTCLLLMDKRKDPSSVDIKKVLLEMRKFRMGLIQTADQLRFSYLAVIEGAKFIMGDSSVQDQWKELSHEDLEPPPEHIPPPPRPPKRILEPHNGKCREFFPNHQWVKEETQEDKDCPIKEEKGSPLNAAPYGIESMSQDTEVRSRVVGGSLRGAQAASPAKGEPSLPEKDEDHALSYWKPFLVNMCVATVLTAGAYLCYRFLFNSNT

[2] = biological target: T2, Tyrosine-protein phosphatase non-receptor type 1 (Homo sapiens) (UniProt P18031); experiment: Binding affinity to recombinant human PTP1B assessed as off-rate constant, Koff measured by Surface plasmon resonance assay
T2 sequence (whole entry): T1 sequence (P18031 whole entry)

[3] = biological target: T2, Tyrosine-protein phosphatase non-receptor type 1 (Homo sapiens); experiment: Binding affinity to recombinant human PTP1B assessed as on-rate constant, Kon measured by Surface plasmon resonance assay
[4] = biological target: T1, Tyrosine-protein phosphatase non-receptor type 1; experiment: Inhibition of recombinant N-terminal His-tagged human PTP1B (E2 to N321) expressed in Escherichia coli expression system assessed by dephosphorylation of substrate pNPP measured for 4 mins by plate reader analysis
[5] = biological target: T2, Tyrosine-protein phosphatase non-receptor type 1 (Homo sapiens); experiment: Inhibition of PTP1B in human insulin resistant HepG2 cells assessed as induction of 2-NBDG uptake incubated with compound for 24 hrs followed by treatment with insulin for 30 mins and later incubated with 2-NBDG for 30 mins by fluorimetric method; type: cell-based; conditions: dose 0.1-10 µM, time 25.0 hrs
Method in brief: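 HepG2 cells were made insulin-resistant with palmitic acid, then treated 24 h with test agents at several concentrations. Vehicle was equal-volume DMSO. Mean ± SD, n = 4, compared with vehicle.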

Mus musculus = experiment: Antidiabetic activity in diabetic db/db C57BL/K mouse assessed as decrease in blood glucose at 0.5 umol/kg, sc qd for 7 days measured at 1 hr post-last drug dosing by blood glucose meter analysis; type: functional; conditions: 168 h, time 7 day
Method in brief: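 Diabetic db/db mice received a daily s.c. dose (0.5 or 2 μmol/kg) or vehicle for one week. Blood glucose was compared at baseline and at 1 week, and the value is the percent decrease of blood glucose. Liraglutide was the positive control.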

Kd [1] | K [2] | K [3] | Kd ([1]; read-out: Kd) | IC50 [4] | inhibition [5] | Compound | other results
Not Active |  |  |  |  |  | CCCCCCCCCCCCCCCC(=O)N[C@@H](Cc1ccc(O)cc1)C(=O)NCC(=O)N[C@@H](CCCNC(=N)N)C(=O)N[C@@H](CCC(=O)O)C(=O)N[C@@H](CC(C)C)C(=O)N[C@@H](CCCNC(=N)N)C(=O)N[C@@H](CCCNC(=N)N)C(=O)N[C@@H](CCSC)C(=O)N[C@@H](CO)C(=O)N[C@@H](CC(=O)O)C(=O)N[C@@H](CCC(=O)O)C(=O)N[C@@H](Cc1ccccc1)C(=O)O (Palmitoyl-YGRELRRMSDEF-OH) | 
 | 8.39 10^-4/s | 9.73 10^3/M.s | 86.3 nM | 5250 nM | Dose-dependent effect | H-STKKLSECLKRIGDELDSNM-OH | 
Not Active |  |  |  |  |  | CCCCCCCCCCCCCCCC(=O)N[C@H](C(=O)N[C@@H](C)C(=O)N[C@@H](CCCNC(=N)N)C(=O)N[C@@H](CCCCN)C(=O)N[C@@H](CC(C)C)C(=O)N[C@@H](CCC(N)=O)C(=O)N[C@@H](CS)C(=O)N[C@H](C(=O)N[C@@H](C)C(=O)N[C@@H](CC(=O)O)C(=O)N[C@@H](CCC(N)=O)C(=O)N[C@@H](Cc1ccccc1)C(=O)O)[C@@H](C)CC)[C@@H](C)CC (Palmitoyl-IARKLQCIADQF-OH) | 
 |  |  |  |  |  | CCCCCCCCCCCCCCCC(=O)N[C@@H](CCC(=O)NCCCC[C@H](NC(=O)[C@H](C)NC(=O)[C@H](C)NC(=O)[C@H](CCC(N)=O)NC(=O)CNC(=O)[C@H](CCC(=O)O)NC(=O)[C@H](CC(C)C)NC(=O)[C@H](Cc1ccc(O)cc1)NC(=O)[C@H](CO)NC(=O)[C@H](CO)NC(=O)[C@@H](NC(=O)[C@H](CC(=O)O)NC(=O)[C@H](CO)NC(=O)[C@@H](NC(=O)[C@H](Cc1ccccc1)NC(=O)[C@@H](NC(=O)CNC(=O)[C@H](CCC(=O)O)NC(=O)[C@H](C)NC(=O)[C@@H](N)Cc1cnc[nH]1)[C@@H](C)O)[C@@H](C)O)C(C)C)C(=O)N[C@@H](CCC(=O)O)C(=O)N[C@@H](Cc1ccccc1)C(=O)N[C@H](C(=O)N[C@@H](C)C(=O)N[C@@H](Cc1c[nH]c2ccccc12)C(=O)N[C@@H](CC(C)C)C(=O)N[C@H](C(=O)N[C@@H](CCCNC(=N)N)C(=O)NCC(=O)N[C@@H](CCCNC(=N)N)C(=O)NCC(=O)O)C(C)C)[C@@H](C)CC)C(=O)O [LIRAGLUTIDE] | inhibition in vivo at 0.5 µmol/kg (Mus musculus): 72.6%
 | 1.52 10^-4/s | 1.45 10^4/M.s | 105 nM | 6840 nM | Dose-dependent effect | H-WAREIGAQLRRMADDLNAQY-OH | 
Not Active |  |  |  |  |  | CCCCCCCCCCCCCCCC(=O)N[C@@H](CS)C(=O)N[C@@H](C)C(=O)N[C@H](C(=O)N[C@@H](CCC(N)=O)C(=O)N[C@@H](CC(C)C)C(=O)N[C@@H](CCCNC(=N)N)C(=O)N[C@@H](CCCNC(=N)N)C(=O)N[C@@H](Cc1ccccc1)C(=O)NCC(=O)N[C@@H](CC(=O)O)C(=O)N[C@@H](CCCCN)C(=O)N[C@@H](CC(C)C)C(=O)O)[C@@H](C)O (Palmitoyl-CATQLRRFGDKL-OH) | 
